Experimental data reported in PMC6832743 (ACS nano, 2019).

What was measured:
[1] = tested on: Mouse bone marrow-derived dendritic cells (BMDCs); assay: BMDC cytokine secretion; format: cell-based; settings: 6 h incubation + 18 h fresh medium, ELISA
In short: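 Immature mouse bone marrow-derived DCs plated at 2 × 10^6 cells per well and held overnight. Cells exposed for 6 h to free adjuvant, free photosensitizer or loaded mesoporous silica nanoparticles. Medium exchanged for fresh medium and incubation continued for 18 h. Culture medium then collected and IL-12p70 and TNF-α measured with ELISA kits.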

[2] = tested on: Mouse bone marrow-derived dendritic cells (BMDCs); assay: BMDC activation; format: cell-based; settings: 6 h incubation + 18 h fresh medium, flow cytometry
In short: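 Immature mouse bone marrow-derived DCs plated at 2 × 10^6 cells per well and held overnight. Cells exposed for 6 h to free adjuvant, free photosensitizer or adjuvant/photosensitizer-loaded mesoporous silica nanoparticles. Medium then replaced and incubation continued for 18 h. Cells harvested, stained with fluorophore-labelled anti-CD40, anti-CD80 and anti-CD86, and analysed by flow cytometry, gating live intact cells only.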

[3] = UV-vis absorption / aqueous solubility of Ce6; format: physicochemical; settings: Ce6 diluted in PBS; ~660 nm absorption peak absent

| aqueous solubility [3] | Compound | secretion of IL-12p70 and TNF-α [1] | DC maturation (expression levels of CD40, CD80, CD86) [2] |
| --- | --- | --- | --- |
| poor aqueous solubility | C=Cc1c(C)c2cc3nc(c(CC(=O)O)c4[nH]c(cc5nc(cc1[nH]2)C(C)=C5CC)c(C)c4C(=O)O)[C@@H](CCC(=O)O)[C@@H]3C [Ce6, chlorin e6] | did not secrete any detectable levels | no obvious signs of DC maturation |
|  | CSSASMTNMELM [Adpgk] | did not secrete any detectable levels | no obvious signs of DC maturation |
